Test results reported in paper PMC9621298 (Journal of Enzyme Inhibition and Medicinal Chemistry, 2022).
“Also recorded” adds a separate entry of the source.

How the values were obtained:
[1] = target: T1, binding of Siah1 to AIMP2-DX2 (Homo sapiens, UniProt Q13155+Q8IUQ4); experiment: Immunoprecipitation assay: cellular binding of AIMP2-DX2 and Siah1; assay type: cell-based; settings: Figure 5(A)
T1 sequence (Q13155 1-251 isoform Q13155-2): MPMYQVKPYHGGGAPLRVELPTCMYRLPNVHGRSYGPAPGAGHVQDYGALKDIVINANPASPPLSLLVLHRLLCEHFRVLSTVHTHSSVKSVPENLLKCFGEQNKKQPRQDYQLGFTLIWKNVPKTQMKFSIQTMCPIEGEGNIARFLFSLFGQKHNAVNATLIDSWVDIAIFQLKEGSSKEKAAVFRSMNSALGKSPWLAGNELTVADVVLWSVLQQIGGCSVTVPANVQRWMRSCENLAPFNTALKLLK
T1 sequence (Q8IUQ4 1-282): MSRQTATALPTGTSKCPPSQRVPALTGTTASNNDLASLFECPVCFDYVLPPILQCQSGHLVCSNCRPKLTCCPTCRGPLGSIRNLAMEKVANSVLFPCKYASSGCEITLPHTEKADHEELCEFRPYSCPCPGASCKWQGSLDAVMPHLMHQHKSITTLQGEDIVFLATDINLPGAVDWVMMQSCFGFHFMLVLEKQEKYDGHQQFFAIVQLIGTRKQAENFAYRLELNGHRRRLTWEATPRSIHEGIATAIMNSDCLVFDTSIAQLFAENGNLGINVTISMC

[2] = target: T2, AIMP2-DX2 (Homo sapiens, UniProt Q13155); experiment: Ubiquitination assay in 293 T cells expressing strep-tagged AIMP2-DX2; assay type: cell-based; settings: 293 T cells expressing strep-AIMP2-DX2, with MG132
T2 sequence (Q13155 1-251 isoform Q13155-2): T1 sequence (Q13155 1-251 isoform Q13155-2)
Procedure, shortened: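 293 T cells were grown in DMEM with 10% FBS at 37 °C in 5% CO2 and expressed strep-tagged AIMP2-DX2 from the pEXPR-IBA5 vector. AIMP2-DX2 was pulled down on strep-tactin, run on SDS-PAGE and immunoblotted, including with anti-ubiquitin.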

[3] = target: T3, binding of Siah1 and AIMP2-DX2 (Homo sapiens, UniProt Q13155+Q8IUQ4); experiment: In vitro pull-down assay: binding of Siah1 and AIMP2-DX2; settings: Figure 5(B)
T3 sequence (Q13155 1-251 isoform Q13155-2): T1 sequence (Q13155 1-251 isoform Q13155-2)
T3 sequence (Q8IUQ4 1-282): T1 sequence (Q8IUQ4 1-282)
Procedure, shortened: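 Direct binding of the two proteins was tested in vitro by GST pull-down with test compound present. An empty-vector control was included. GST proteins were detected by Coomassie staining.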

[4] = target: T2, AIMP2-DX2; experiment: Western blotting of AIMP2-DX2 protein level; assay type: cell-based; settings: Figure 6(A)
[5] = target: T4, AIMP2 (Homo sapiens, UniProt Q13155); experiment: Western blotting of AIMP2 level; assay type: cell-based; settings: selectivity versus AIMP2-DX2
T4 sequence (Q13155 1-320): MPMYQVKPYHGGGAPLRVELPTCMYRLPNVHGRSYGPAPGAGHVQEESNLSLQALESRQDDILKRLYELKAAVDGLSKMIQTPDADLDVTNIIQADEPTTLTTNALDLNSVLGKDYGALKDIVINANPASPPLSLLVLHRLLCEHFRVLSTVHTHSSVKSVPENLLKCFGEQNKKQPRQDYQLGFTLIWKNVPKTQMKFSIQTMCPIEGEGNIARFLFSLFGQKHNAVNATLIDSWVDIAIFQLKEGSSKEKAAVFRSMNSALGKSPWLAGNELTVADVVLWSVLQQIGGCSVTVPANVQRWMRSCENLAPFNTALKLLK

[6] = test system: Siah1-knockdowned cells; experiment: MTT cell viability assay with Siah1 knockdown by si-RNA; assay type: cell-based; settings: Figure 7(A)
Procedure, shortened: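 Cells were knocked down for Siah1 with specific si-RNA and then treated with test compound. Viability was read by MTT: 96 h in serum-free medium, MTT for 1.5 h at 37 °C, formazan in DMSO, absorbance at 560 nm. Siah1 and AIMP2-DX2 protein levels were checked by immunoblotting. Three independent repeats.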

[7] = target: T2, AIMP2-DX2; experiment: Screening: luminescence of luciferase-tagged AIMP2-DX2 in A549 cells; assay type: cell-based; settings: 4 µM, 24 h
[8] = target: T5, Siah1 (Homo sapiens, UniProt Q8IUQ4); experiment: In vitro pull-down assay with biotin-attached E3 ligase ligands; settings: tested as biotin-attached 5 and 6; no binding to AIMP2-DX2
T5 sequence (Q8IUQ4 1-282): T1 sequence (Q8IUQ4 1-282)

[9] = target: T5, Siah1; experiment: Surface plasmon resonance; assay type: binding; settings: details are not reported

SMILES: Cc1ccc(S(=O)(=O)N[C@@H](Cc2c[nH]c3ccccc23)C(=O)Nc2ccc(N3CCN(C(=O)CCOCCNc4cccc5c4C(=O)N(C4CCC(=O)NC4=O)C5=O)CC3)cc2)cc1 (stereo partly drawn) [Compound 45, (2S)-N-(4–(4-(3–(2-((2–(2,6-Dioxopiperidin-3-yl)-1,3-dioxoisoindolin-4-yl)amino)ethoxy)propanoyl)piperazin-1-yl)phenyl)-3-(1H-indol-3-yl)-2-((4-methylphenyl)sulfonamido)propanamide]
- endogenous binding of Siah1 to AIMP2-DX2 (immunoprecipitation) [1]: enhances the endogenous binding of Siah1 to AIMP2-DX2 in a dose-dependent manner
- ubiquitination of AIMP2-DX2 [2]: induced
- binding of Siah1 and AIMP2-DX2 (in vitro pull-down) [3]: direct effect on binding of two proteins
- level of AIMP2-DX2 protein [4]: specifically decreased
- effect on AIMP2 [5]: without any effect on AIMP2
- cell viability ([6]; Siah1 knocked down using specific si-RNA): no significant difference in cell viability
- cell viability ([6]; Siah1 not knocked down): efficiently reduced cell viability

SMILES: O=C1CCC(N2C(=O)c3cccc(OCCOCCOCCOCCOCCOCc4cn(Cc5ccc(S(=O)(=O)N[C@@H](Cc6c[nH]c7ccccc67)C(=O)Nc6ccc(N7CCOCC7)cc6)cc5)nn4)c3C2=O)C(=O)N1 (stereo partly drawn) [Compound 16, (2S)-2-((4-((4–(16-((2–(2,6-dioxopiperidin-3-yl)-1,3-Dioxoisoindolin-4-yl)oxy)-2,5,8,11,14-pentaoxahexadecyl)-1H-1,2,3-triazol-1-yl)methyl)phenyl)sulfonamido)-3-(1H-indol-3-yl)-N-(4-morpholinophenyl)propanamide]
- inhibitory activity on AIMP2-DX2 (in words) [7]: very poor inhibitory activities

SMILES: O=C1CCC(N2C(=O)c3cccc(NC(=O)CCOCCOCCOCCOCCOCCOCc4cn(Cc5ccc(S(=O)(=O)N[C@@H](Cc6c[nH]c7ccccc67)C(=O)Nc6ccc(N7CCOCC7)cc6)cc5)nn4)c3C2=O)C(=O)N1 (stereo partly drawn) [Compound 23, 1–(1-(4-(N-((S)-3-(1H-Indol-3-yl)-1-((4-morpholinophenyl)amino)-1-oxopropan-2-yl)sulfamoyl)benzyl)-1H-1,2,3-triazol-4-yl)-N-(2–(2,6-dioxopiperidin-3-yl)-1,3-dioxoisoindolin-4-yl)-2,5,8,11,14,17-hexaoxaicosan-20-amide]
- inhibitory activity on AIMP2-DX2 (in words) [7]: very poor inhibitory activities

SMILES: Nc1cccc2c1C(=O)N(C1CCC(=O)NC1=O)C2=O (centres unmarked) [Compound 4, pomalidomide]
- binding to Siah1 (in vitro pull-down) [8]: specifically bind to Siah1
- binding affinity with Siah1 (SPR) [9]: most favourable; also recorded: some degree of binding affinity

SMILES: O=C1CCC(N2C(=O)c3cccc(NC(=O)COCCOCCOCCOCCOCCNC(=O)c4ccc(S(=O)(=O)N[C@@H](Cc5c[nH]c6ccccc56)C(=O)Nc5ccc(N6CCOCC6)cc5)cc4)c3C2=O)C(=O)N1 (stereo partly drawn) [Compound 31, 4-(N-((S)-3-(1H-Indol-3-yl)-1-((4-morpholinophenyl)amino)-1-oxopropan-2-yl)sulfamoyl)-N-(17-((2–(2,6-dioxopiperidin-3-yl)-1,3-dioxoisoindolin-4-yl)amino)-17-oxo-3,6,9,12,15-pentaoxaheptadecyl)benzamide]
- inhibitory activity on AIMP2-DX2 (in words) [7]: very poor inhibitory activities

SMILES: O=C1CCC(N2C(=O)c3cccc(NC(=O)CCOCCOCCOCCOCc4cn(Cc5ccc(S(=O)(=O)N[C@@H](Cc6c[nH]c7ccccc67)C(=O)Nc6ccc(N7CCOCC7)cc6)cc5)nn4)c3C2=O)C(=O)N1 (stereo partly drawn) [Compound 21, 1–(1-(4-(N-((S)-3-(1H-Indol-3-yl)-1-((4-morpholinophenyl)amino)-1-oxopropan-2-yl)sulfamoyl)benzyl)-1H-1,2,3-triazol-4-yl)-N-(2–(2,6-dioxopiperidin-3-yl)-1,3-dioxoisoindolin-4-yl)-2,5,8,11-tetraoxatetradecan-14-amide]
- inhibitory activity on AIMP2-DX2 (in words) [7]: very poor inhibitory activities

SMILES: O=C1CCC(N2C(=O)c3cccc(NC(=O)CCOCCOCCOCCOCCOCc4cn(Cc5ccc(S(=O)(=O)N[C@@H](Cc6c[nH]c7ccccc67)C(=O)Nc6ccc(N7CCOCC7)cc6)cc5)nn4)c3C2=O)C(=O)N1 (stereo partly drawn) [Compound 22, 1–(1-(4-(N-((S)-3-(1H-Indol-3-yl)-1-((4-morpholinophenyl)amino)-1-oxopropan-2-yl)sulfamoyl)benzyl)-1H-1,2,3-triazol-4-yl)-N-(2–(2,6-dioxopiperidin-3-yl)-1,3-dioxoisoindolin-4-yl)-2,5,8,11,14-pentaoxaheptadecan-17-amide]
- inhibitory activity on AIMP2-DX2 (in words) [7]: very poor inhibitory activities
